pIC50: −log10 of the molar value.
How the values were obtained:
[1] = Selectivity index, ratio of IC50 for mouse […] cells to IC50 for bloodstream form of Trypanosoma brucei brucei Lister 427; format: toxicity; settings: read-out: Ratio IC50
[2] = system: Trypanosoma brucei brucei; test: Anti-parasitic activity against bloodstream form of Trypanosoma brucei brucei Lister 427 after 48 hrs by MTS assay; format: functional; settings: Lister 427, 48 h
Outline: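 Bloodstream-form parasites grown in HMI-9 with 10% FBS at 37 °C, 7.5% CO2. 5,000 cells per well exposed to a range of compound concentrations, 0.1% DMSO, for 48 hrs at 37 °C. MTS (5% PMS) then added for 3 hrs at 37 °C, formazan read at 490 nm. Quadruplicate data normalized and fitted to a dose-response curve for IC50.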

HEK293 = test: Cytotoxicity against HEK293 cells assessed as reduction in cell viability after 48 hrs by MTT assay; format: cell-based; settings: Homo sapiens, HEK293, 48 h
Outline: (§1)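 Cells kept in RPMI1640 with 10% heat-inactivated FBS, L-glutamine, pyruvate and pen-strep at 37 °C, 5% CO2. 3000 cells per well seeded for 24 hrs, then given a range of compound concentrations (DMSO final ≤0.1%) for 48 hrs. 0.5 mg/ml MTT for 2 hrs at 37 °C, dye dissolved in DMSO, absorbance at 570 nm. Quadruplicates normalized and fitted to a dose-response curve.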

[3] = Selectivity index, ratio of IC50 for HEK293 cells to IC50 for bloodstream form of Trypanosoma brucei brucei Lister 427; format: toxicity; settings: human, read-out: Ratio IC50
[4] = Cytotoxicity against mouse […] cells assessed as reduction in cell viability after 48 hrs by MTT assay; format: cell-based; outline: as §1
[5] = system: Trypanosoma brucei brucei; test: Inhibition of tubulin polymerization in Trypanosoma brucei brucei Lister 427 incubated for 7 hrs by Western blot analysis
Outline: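 Parasites treated with 0.5% DMSO or different doses of compound for 7 hrs. Cells washed in TDB buffer pH 7.4, then lysed in Pipes pH 6.8 buffer with 0.2% Triton X-100 for 5 mins at 30 °C. Supernatant (soluble) and pellet (polymerized) fractions separated by centrifugation. Lysate from equal cell numbers run on 10% SDS-PAGE, western blot with TAT-1 tubulin antibody.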

| pIC50 [2] | inhibition [5] | SMILES | selectivity ratio [1] | pIC50 (HEK293) | selectivity ratio [3] | pIC50 [4] |
| --- | --- | --- | --- | --- | --- | --- |
| 4.89 | – | Cc1ccc(C(F)(F)F)cc1COc1cc(NC(=O)c2ccc(C(F)(F)F)cc2C(F)(F)F)ccc1N(C)S(C)(=O)=O | > 38 | 3.99 | 8 | < 3.30 |
| 7.15 | Dose-dependent effect | CN(c1ccc(NC(=O)c2ccc(C#N)cc2)cc1OCc1ccc(C(F)(F)F)cc1)S(=O)(=O)Cc1ccccc1 | > 7140 | < 3.30 | > 7140 | < 3.30 |
| 4.98 | – | CN(c1ccc(NC(=O)c2ccc(C(F)(F)F)cc2C(F)(F)F)cc1OCc1ccccc1C(F)(F)F)S(=O)(=O)Cc1ccccc1 | > 48 | < 3.30 | 15 | 3.80 |
| 4.63 | – | CCS(=O)(=O)N(C)c1ccc(NC(=O)c2ccc3c(c2)OCO3)cc1OCc1cccc(C#N)c1 | > 21 | < 3.30 | > 21 | < 3.30 |
| 4.81 | – | Cc1ccc(C(F)(F)F)cc1COc1cc(NC(=O)c2cc(C(F)(F)F)cc(C(F)(F)F)c2)ccc1N(C)S(C)(=O)=O | > 32 | < 3.30 | > 32 | < 3.30 |
| 4.52 | – | CCCCCCOc1cc(NC(=O)c2ccc(C(F)(F)F)cc2C(F)(F)F)ccc1N(C)S(C)(=O)=O | > 17 | < 3.30 | > 17 | < 3.30 |
| 4.64 | – | CCCCCCOc1cc(NC(=O)c2cc(C(F)(F)F)cc(C(F)(F)F)c2)ccc1N(C)S(C)(=O)=O | > 22 | < 3.30 | > 22 | < 3.30 |
| < 4.30 | – | CN(c1ccc(NC(=O)c2cc(C(F)(F)F)cc(C(F)(F)F)c2)cc1OCc1cccc(C(=N)N)c1)S(C)(=O)=O | > 10 | < 3.30 | > 10 | < 3.30 |
| 5.75 | – | CN(c1ccc(NC(=O)c2ccc(C(F)(F)F)cc2C(F)(F)F)cc1OCc1cccc(C(F)(F)F)c1)S(=O)(=O)Cc1ccccc1 | 99 | 3.76 | 12 | 4.69 |
| 5.47 | – | CN(c1ccc(NC(=O)c2cc(C(F)(F)F)cc(C(F)(F)F)c2)cc1OCc1ccc(C(F)(F)F)cc1)S(=O)(=O)Cc1ccccc1 | 86 | 3.53 | > 147 | < 3.30 |
| 5.07 | – | CN(c1ccc(NC(=O)c2ccc(C(F)(F)F)cc2C(F)(F)F)cc1OCc1cccc(C(F)(F)F)c1)S(C)(=O)=O | > 59 | 4.09 | 10 | < 3.30 |
| 5.68 | – | CN(c1ccc(NC(=O)c2cc(C(F)(F)F)cc(C(F)(F)F)c2)cc1OCc1cccc(C(F)(F)F)c1)S(=O)(=O)Cc1ccccc1 | 29 | 4.22 | 33 | 4.16 |
| 5.07 | – | CN(c1ccc(NC(=O)c2cc(C(F)(F)F)cc(C(F)(F)F)c2)cc1OCc1cccc(C(F)(F)F)c1)S(C)(=O)=O | > 58 | 4.27 | 6 | < 3.30 |
| 5.01 | – | CN(c1ccc(NC(=O)c2cc(C(F)(F)F)cc(C(F)(F)F)c2)cc1OCc1ccccc1C(F)(F)F)S(C)(=O)=O | > 51 | < 3.30 | > 51 | < 3.30 |
| 4.88 | – | CN(c1ccc(NC(=O)c2ccc(C(F)(F)F)cc2C(F)(F)F)cc1OCc1ccccc1C(F)(F)F)S(C)(=O)=O | > 38 | 4.46 | 3 | < 3.30 |
| 5.11 | – | CCCCCCOc1cc(NC(=O)c2cc(C(F)(F)F)cc(C(F)(F)F)c2)ccc1N(C)S(=O)(=O)Cc1ccccc1 | 9 | 4.16 | 2 | 4.88 |
| < 4.30 | – | Cc1ccc(C)c(COc2cc(Nc3nccc(N)n3)ccc2N(C)S(C)(=O)=O)c1 | > 10 | < 3.30 | > 10 | < 3.30 |
| 5.15 | – | CN(c1ccc(NC(=O)c2cc(C(F)(F)F)cc(C(F)(F)F)c2)cc1OCc1ccccc1C(F)(F)F)S(=O)(=O)Cc1ccccc1 | > 70 | < 3.30 | > 70 | < 3.30 |

— ChEMBL document CHEMBL4020730, “Synthesis and biological evaluation of selective tubulin inhibitors as anti-trypanosomal agents” (Bioorg Med Chem, 2017)
